From PMC4476059 (Cell, 2015)

How the values were obtained:
Assay type in all cases: cell-based
[1] = target: T1, full-length wild-type LPA1 (Homo sapiens, UniProt Q92633); experiment: Ca2+ mobilization assay in B103 cells expressing full-length wild-type LPA1; settings: read-out: EC50, Ca2+ mobilization assay; B103 cells heterologously expressing full-length wild-type LPA1; normalized to 3 μM 1-oleoyl-LPA (Figure 6D)
[2] = target: T1, full-length wild-type LPA1; experiment: cAMP assay; settings: read-out: EC50, cAMP assay; B103 cells expressing full-length wild-type LPA1; 10 μM forskolin; n=2 (Figure 6D)
LPA1 [3] = target: T2, LPA1 (Homo sapiens, UniProt Q92633); experiment: F-actin stress fiber formation assay in B103 cells expressing LPA1; settings: 15 min treatment
T2 sequence (Q92633 whole entry): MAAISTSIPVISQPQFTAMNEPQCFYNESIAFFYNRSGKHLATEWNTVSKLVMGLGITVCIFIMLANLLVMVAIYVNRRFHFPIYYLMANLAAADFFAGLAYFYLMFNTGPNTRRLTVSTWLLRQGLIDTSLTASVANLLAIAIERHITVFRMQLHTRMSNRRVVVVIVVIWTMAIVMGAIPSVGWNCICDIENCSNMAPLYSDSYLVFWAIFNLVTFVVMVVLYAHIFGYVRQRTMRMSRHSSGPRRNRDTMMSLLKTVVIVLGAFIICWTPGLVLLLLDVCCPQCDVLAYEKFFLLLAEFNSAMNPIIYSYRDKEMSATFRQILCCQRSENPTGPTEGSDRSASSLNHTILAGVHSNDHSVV
Method in brief: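 Rat neuroblastoma B103 cells stably expressing HA-tagged full-length human LPA1 (G418 selection, FACS-sorted for high anti-HA signal), starved overnight in FreeStyle 293 medium, then exposed to ligands for 15 min at 37°C. Cells were fixed with 2% paraformaldehyde, washed with 0.3% Triton X-100 in PBS, stained with 1 μg/mL rhodamine-phalloidin for 30 min at room temperature, and imaged by confocal microscopy.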

LPA1 [4] = target: T2, LPA1; experiment: Neurite retraction assay in B103 cells expressing LPA1; settings: stable cell line expressing LPA1, 15 min treatment
Method in brief: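 B103 rat neuroblastoma stable line carrying HA-tagged full-length human LPA1 (G418-selected, sorted for high anti-HA staining), serum-starved overnight in FreeStyle 293 medium. Cells were given ligands for 15 min at 37°C, washed, and fixed in 2% paraformaldehyde. Under the microscope, round cells lacking neurite extensions were counted and expressed as a percentage of observed cells.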

T1 sequence (Q92633 whole entry): as above

Compound CCCCCCCC/C=C\CCCCCCCC(=O)OCC(O)COP(=O)(O)O (centres unmarked) [LPA 18:1 sn1, 1-oleoyl-LPA] has an EC50 [1] of 146 ± 74 nM and an EC50 [2] of 0.345 ± 0.202 nM.
CCCCC/C=C\C/C=C\C/C=C\C/C=C\CCCC(=O)OC[C@@H](O)COP(=O)(O)O [1-ALPA, 1-arachidonoyl-LPA] showed an EC50 [1] of 1120 ± 1480 nM.
In the case of CCCCC/C=C\C/C=C\C/C=C\C/C=C\CCCC(=O)NCCOP(=O)(O)O [pAEA], the “F-actin stress fiber formation” value (LPA1 [3]) is reported as “activated” and the “Neurite retraction (cell morphology change mediated by LPA1)” value (LPA1 [4]) is reported as “robust activation”.
